Out of some 24,000 compounds screened, fewer than 10 were called active. Cut-off read from the data, not from the text of the source: active = caspase activation above about 5.9%; inconclusive = no clear call, values can overlap the other calls; inactive = below about 2.2%. Not all results are given here.
test: A1 inhibitors via caspase activation, primary screen, cell-based, luminescence, HTS, two replicates (AID 2465); conditions: MEF A1-2A-BIM cells, caspase-Glo luminescence, 3 h; active compounds read high; percent of clofoctol response, DMSO zero; concentration not given here
Summary of the method: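 system = A1-2A-BIM-expressing MEF cells | quantity = 2500 MEF cells/well | dosing = 50 nL compound per well, pinned | schedule = overnight cell settling, then 3 h compound exposure, 37 °C | signal = luminescence from DEVD-luciferin Caspase-Glo reagent, 1:1 in 50 mM HEPES, 1 h RT | read-out = Caspase-3/7 activation, seen as rise in luminescence signal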

Caspase activation, inactive:
Cc1ccc(S(=O)(=O)Nc2ccc3c(c2)C(=O)N([C@H](C)CO)C[C@@H](C)[C@H](CN(C)C(=O)Nc2ccc(C(F)(F)F)cc2)OCCCC[C@H](C)O3)cc1 -0.505%
COc1ccc(CN(C)C[C@@H]2Oc3ccc(NS(=O)(=O)c4ccc(F)cc4)cc3C(=O)N([C@@H](C)CO)C[C@@H]2C)cc1 -0.363%
C[C@H]1CN([C@@H](C)CO)C(=O)c2cccc(NS(=O)(=O)c3ccc(Cl)cc3)c2O[C@H]1CN(C)S(=O)(=O)c1ccc(Cl)cc1 -1.18%
Cc1ccc(S(=O)(=O)N(C)C[C@@H]2Oc3ccc(NC(=O)Cc4cn(C)c5ccccc45)cc3C(=O)N([C@@H](C)CO)C[C@@H]2C)cc1 0.187%
Cc1noc(C)c1S(=O)(=O)Nc1ccc2c(c1)CC(=O)N([C@@H](C)CO)C[C@H](C)[C@H](CN(C)C(=O)Nc1cccc3ccccc13)O2 0.254%
O=C(CCCCCCC(=O)Nc1ccccc1O)N/N=C/c1ccc(CO)o1 -0.255%
COC(=O)CCCCCCC(=O)N/N=C/c1ccc2ccccc2c1O -1.41%
COc1ccc(NC(=O)N(C)C[C@H]2OCCCC[C@@H](C)Oc3ccc(NC(=O)NC4CCCCC4)cc3C(=O)N([C@@H](C)CO)C[C@H]2C)cc1 0.476%
C[C@@H]1CN([C@@H](C)CO)C(=O)c2cc(NS(=O)(=O)c3cn(C)cn3)ccc2O[C@@H]1CN(C)Cc1ccc(C(=O)Nc2ccccc2N)cc1 0.311%
C[C@H]1CN([C@@H](C)CO)C(=O)c2cc(NC(=O)C3CCCCC3)ccc2O[C@H]1CN(C)C(=O)Nc1ccccc1 0.892%
C[C@@H]1CCCCO[C@@H](CN(C)Cc2ccc(C(=O)O)cc2)[C@@H](C)CN([C@@H](C)CO)C(=O)c2cc(NC(=O)Nc3ccc(C(F)(F)F)cc3)ccc2O1 0.286%
COc1ccc(NC(=O)Nc2ccc3c(c2)C(=O)N([C@@H](C)CO)C[C@@H](C)[C@@H](CN(C)Cc2ccncc2)OCCCC[C@@H](C)O3)cc1 -1.58%
C[C@@H]1CN([C@H](C)CO)C(=O)Cc2cc(NC(=O)CCC(F)(F)F)ccc2O[C@@H]1CN(C)Cc1ccncc1 0.918%
COc1ccc(NC(=O)N(C)C[C@H]2OCCCC[C@@H](C)Oc3ccc(NC(=O)c4ccncc4)cc3C(=O)N([C@@H](C)CO)C[C@H]2C)cc1 -1.47%
COc1ccc(C(=O)Nc2cccc(-n3cc(C(=O)NO)nn3)c2)cc1 -0.373%
COc1ccc(S(=O)(=O)Nc2ccc3c(c2)C(=O)N([C@@H](C)CO)C[C@H](C)[C@H](CN(C)S(=O)(=O)c2ccc(F)cc2)OCCCC[C@@H](C)O3)cc1 0.149%
C[C@H]1CN([C@@H](C)CO)C(=O)CCCn2cc(nn2)CO[C@@H]1CN(C)S(=O)(=O)c1cccc(C#N)c1 0.238%
Cc1noc(C)c1S(=O)(=O)N(C)C[C@@H]1Oc2ccc(NC(=O)Cn3cnnn3)cc2CC(=O)N([C@@H](C)CO)C[C@H]1C -0.944%
C[C@@H]1CN([C@@H](C)CO)C(=O)Cc2cc(NC(=O)CCCCCC(=O)Nc3ccccc3N)ccc2O[C@@H]1CN(C)C(=O)NC1CCCCC1 0.875%
C[C@H]1CN([C@@H](C)CO)C(=O)Cc2cc(NS(=O)(=O)c3ccccc3)ccc2O[C@H]1CN(C)Cc1ccc(C(=O)Nc2ccccc2N)cc1 0.839%
COc1ccc(CN(C)C[C@H]2OCCCC[C@H](C)Oc3ccc(NC(=O)NC4CCCCC4)cc3C(=O)N([C@@H](C)CO)C[C@@H]2C)cc1 2.09%
CN(C)c1ccc(/C=N/NC(=O)c2cccc(C(=O)NO)c2)cc1 -7.51%
C[C@@H]1CN([C@@H](C)CO)C(=O)c2cc(NC(=O)Nc3ccc4c(c3)OCO4)ccc2O[C@@H](C)CCCCO[C@@H]1CN(C)S(=O)(=O)c1cccs1 0.598%
COc1ccc(CN(C)C[C@H]2OCCCC[C@H](C)Oc3ccc(NC(=O)c4ccccc4)cc3C(=O)N([C@@H](C)CO)C[C@@H]2C)cc1 2.67%
O=C(NO)c1cccc(C(=O)N/N=C/c2cc(Br)c(O)c(Br)c2)c1 0.169%
CC(C)NC(=O)N(C)C[C@H]1Oc2ccc(NC(=O)CCCCCC(=O)Nc3ccccc3N)cc2CC(=O)N([C@@H](C)CO)C[C@H]1C 0.899%
Cc1noc(C)c1S(=O)(=O)N(C)C[C@H]1OCc2cn(nn2)CCCC(=O)N([C@H](C)CO)C[C@H]1C -0.756%
C[C@H]1CCCCO[C@@H](CN(C)C(=O)Nc2ccccc2)[C@@H](C)CN([C@@H](C)CO)C(=O)c2cc(NC(=O)Nc3ccc(F)cc3)ccc2O1 -0.917%
Cc1ccc(S(=O)(=O)Nc2ccc3c(c2)C(=O)N([C@H](C)CO)C[C@H](C)[C@@H](CN(C)Cc2ccccc2)OCCCC[C@H](C)O3)cc1 -0.556%
C[C@H](CO)N1C[C@H](C)[C@@H](CN(C)Cc2ccc(C(=O)O)cc2)Oc2ccc(NS(=O)(=O)c3cn(C)cn3)cc2CC1=O -0.273%
C[C@@H]1CCCCO[C@@H](CN(C)C(=O)Nc2cccc3ccccc23)[C@H](C)CN([C@H](C)CO)C(=O)c2cc(NS(C)(=O)=O)ccc2O1 -0.00967%
Cc1noc(C)c1NC(=O)Nc1ccc2c(c1)C(=O)N([C@H](C)CO)C[C@@H](C)[C@@H](CN(C)Cc1ccncc1)OCCCC[C@H](C)O2 -0.749%
C[C@@H]1CN([C@@H](C)CO)C(=O)c2cc(NC(=O)Cc3ccccc3)ccc2O[C@@H]1CN(C)CC1CCCCC1 0.64%
Cc1noc(C)c1NC(=O)Nc1ccc2c(c1)C(=O)N([C@@H](C)CO)C[C@@H](C)[C@H](CN(C)C(=O)NC(C)C)O2 0.213%
C[C@@H]1CN([C@H](C)CO)C(=O)c2cc(NC(=O)CCCCCC(=O)Nc3ccccc3N)ccc2O[C@H]1CN(C)Cc1ccncc1 0.61%
C[C@@H]1CCCCO[C@H](CN(C)CC2CC2)[C@@H](C)CN([C@H](C)CO)C(=O)c2cc(NC(=O)Nc3ccc(F)cc3)ccc2O1 -0.194%
COc1ccc(S(=O)(=O)N(C)C[C@@H]2Oc3c(NC(=O)NC(C)C)cccc3C(=O)N([C@@H](C)CO)C[C@@H]2C)cc1 -0.3%
O=C(CCCCC(=O)N/N=C/c1ccc(-n2ccnc2)cc1)NO 1.09%
C[C@H](CO)N1C[C@H](C)[C@H](CN(C)C(=O)c2ccccc2)OCCCC[C@H](C)Oc2ccc(N(C)C)cc2C1=O -1.45%
CC(C)NC(=O)Nc1ccc2c(c1)C(=O)N([C@H](C)CO)C[C@H](C)[C@@H](CN(C)S(=O)(=O)c1ccc(F)cc1)OCCCC[C@H](C)O2 1.08%
COc1ccc(S(=O)(=O)N(C)C[C@@H]2OCCCC[C@@H](C)Oc3ccc(NC(=O)c4ccccc4)cc3C(=O)N([C@@H](C)CO)C[C@H]2C)cc1 1.47%
C[C@@H]1CCCCO[C@H](CN(C)C(=O)Nc2ccc(C(F)(F)F)cc2)[C@@H](C)CN([C@@H](C)CO)C(=O)c2cc(NS(=O)(=O)c3cccs3)ccc2O1 -0.547%
CCOc1cccc(/C=N/NC(=O)CCCCCC(=O)Nc2ccccc2O)c1OCC -0.952%
C[C@@H]1CN([C@@H](C)CO)C(=O)c2cc(NC(=O)Nc3ccc(C(F)(F)F)cc3)ccc2O[C@@H](C)CCCCO[C@H]1CN(C)C(=O)CCCN(C)C 0.263%
Cc1noc(C)c1NC(=O)N(C)C[C@@H]1Oc2ccc(NS(=O)(=O)c3ccc(F)cc3)cc2CC(=O)N([C@@H](C)CO)C[C@H]1C -0.135%
COc1ccc(S(=O)(=O)Nc2ccc3c(c2)CC(=O)N([C@H](C)CO)C[C@H](C)[C@@H](CN(C)C(=O)NC(C)C)O3)cc1 0.0847%
C[C@H](CO)N1C[C@H](C)[C@@H](CN(C)S(C)(=O)=O)OCCCC[C@H](C)Oc2ccc(NC(=O)Nc3ccc(C(F)(F)F)cc3)cc2C1=O -0.463%
C[C@H]1CCCCO[C@H](CN(C)S(C)(=O)=O)[C@@H](C)CN([C@@H](C)CO)C(=O)c2cc(NC(=O)C3CCCCC3)ccc2O1 -0.127%
C[C@@H]1CN([C@@H](C)CO)C(=O)c2cc(NC(=O)NC3CCCCC3)ccc2O[C@@H](C)CCCCO[C@H]1CN(C)Cc1ccccc1 1.95%
C[C@@H]1CCCCO[C@@H](CN(C)C(=O)Nc2cccc3ccccc23)[C@H](C)CN([C@H](C)CO)C(=O)c2cc(NC(=O)NC3CCCCC3)ccc2O1 -0.528%
COc1ccc(NC(=O)N(C)C[C@H]2OCCCC[C@H](C)Oc3ccc(NC(=O)c4ccncc4)cc3C(=O)N([C@H](C)CO)C[C@@H]2C)cc1 -1.84%
COc1ccc(S(=O)(=O)Nc2cccc3c2O[C@@H](CN(C)C(=O)NC(C)C)[C@H](C)CN([C@@H](C)CO)C3=O)cc1 0.104%
COc1ccc(CN(C)C[C@H]2Oc3ccc(NS(=O)(=O)c4c(C)noc4C)cc3CC(=O)N([C@H](C)CO)C[C@H]2C)cc1 -1.02%
C[C@H]1CCCCO[C@H](CN(C)C(=O)Nc2ccccc2)[C@@H](C)CN([C@@H](C)CO)C(=O)c2cc(NC(=O)c3ccncc3)ccc2O1 0.525%

— PubChem BioAssay AID2465 (Broad Institute, 2010)
